Compound activity: PubChem BioAssay, several laboratories
A selection: hits, their analogues and other compounds. The true share with any hit is near 2.4%.
SENP1 FRET inh – inhibitors of human SENP1 SUMO protease catalytic domain; AID 624204; actives 0.21% (n = 360,000); recombinant SENP1 catalytic domain, CyPet-SUMO1-YPet FRET cleavage; inhibition, % at 10 µM; Q9P0U3;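 active = inhibition at least 30% at 10 µM, raw YFP signal under a set limit, fluorescence ratio 0.5 to 1.5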;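 also: 0% = enzyme with DMSO and 100% = no enzyme wells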
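Assay system – human recombinant His6-tagged SENP1 catalytic domain enzyme · Input – SENP1 enzyme, 20 pM final · Buffer or medium – Tris pH 8 buffer plus EDTA, NaCl, BME, BSA, NP40, catalase · Schedule – 50 min reaction at room temperature · Technique – FRET read of cyan and yellow fluorescence · Control set – no-enzyme wells low, DMSO-plus-enzyme wells high control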
DAGLB inh – diacylglycerol lipase beta (human) inhibition. HEK293T DAGLB membrane lysate, EnzChek fluorogenic substrate. inhibition, % at 5.17 µM. AID 504411. Q8NCG7. actives 0.059% (n = 340,000); in the data active = inhibition above about 34%;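 also: 0% = enzyme with vehicle and 100% = wells lacking enzyme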
NRP1-CendR mod – NRP-1/CendR interaction modulation. inhibition, % at 25 µM. actives 0.85% (n = 360,000). FAM-RPARPAR peptide binding to NRP-1, fluorescence polarization. AID 602438. O14786;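 active = inhibition or corrected inhibition above about 18%, plus a signal ratio from 0.5 to 1.5, limit read from the data, passing the limit was not always enough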
Target sequence (O14786 whole entry, looked up): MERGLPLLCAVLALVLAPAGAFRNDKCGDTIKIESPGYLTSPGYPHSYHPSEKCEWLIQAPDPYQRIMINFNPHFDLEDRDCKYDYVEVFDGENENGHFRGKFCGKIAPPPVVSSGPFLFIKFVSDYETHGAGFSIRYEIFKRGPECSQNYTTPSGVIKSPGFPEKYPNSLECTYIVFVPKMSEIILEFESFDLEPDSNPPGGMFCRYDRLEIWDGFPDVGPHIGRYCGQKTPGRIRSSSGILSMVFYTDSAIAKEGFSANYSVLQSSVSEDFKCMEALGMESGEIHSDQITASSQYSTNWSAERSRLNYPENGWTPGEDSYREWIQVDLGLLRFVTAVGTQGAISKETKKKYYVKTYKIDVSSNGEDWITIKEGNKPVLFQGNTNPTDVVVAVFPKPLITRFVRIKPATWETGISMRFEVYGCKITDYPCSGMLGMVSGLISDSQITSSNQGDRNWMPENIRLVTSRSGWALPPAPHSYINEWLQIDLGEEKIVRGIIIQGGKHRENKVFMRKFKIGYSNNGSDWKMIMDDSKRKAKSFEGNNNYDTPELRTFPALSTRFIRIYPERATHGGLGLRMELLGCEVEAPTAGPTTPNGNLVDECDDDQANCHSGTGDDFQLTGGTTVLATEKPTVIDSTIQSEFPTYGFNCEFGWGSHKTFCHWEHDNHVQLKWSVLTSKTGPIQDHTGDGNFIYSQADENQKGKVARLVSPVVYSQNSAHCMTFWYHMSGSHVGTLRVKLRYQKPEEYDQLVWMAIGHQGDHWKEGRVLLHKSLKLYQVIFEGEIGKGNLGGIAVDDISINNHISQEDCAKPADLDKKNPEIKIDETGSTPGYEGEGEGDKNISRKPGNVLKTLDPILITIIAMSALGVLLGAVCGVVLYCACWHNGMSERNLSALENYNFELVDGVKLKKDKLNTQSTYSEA
Myeloid diff MLP – promotes myeloid progenitor differentiation | calls only at 10 µM | ER-HoxA9 myeloid progenitors, lysozyme-GFP differentiation, flow cytometry | AID 624256 | actives 1% (n = 360,000);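 active = normalized GFP-positive differentiation at or above the plate's own cutoff, the solvent-only control mean plus 3 SD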;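 also: cells exposed to compound for four days before flow analysis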
MT1-MMP act inh – blocks activation of human MT1-MMP. P50281. HT1080 RFP-PRO-GFP cells, GFP/RFP ratio fluorescence, overnight; percent of plate control window, DMSO zero. GFP/RFP ratio change, % at 20 µM. actives 0.061% (n = 360,000). AID 651647;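 active = GFP/RFP ratio change of at least 30% with cell ATP level not reduced by more than half and red fluorescence within 50% of control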
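Compound: 20 µM single dose, 1% DMSO / System: HT1080 RFP-PRO-GFP cells / Controls: DMSO and RFP-L50D-GFP cell wells / Read-out basis: GFP/RFP fluorescence ratio / Schedule: overnight compound exposure at 37 °C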
MIN6 prolif-1 – induces beta-cell replication in MIN6 cells; actives 0.29% (n = 330,000); MIN6 cells proliferation, ATPlite luminescence, 48 h; cells starved in 0.2% serum; 100% = growth in 10% serum; proliferation, % at 10 µM;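 active = compounds whose signal lies at least 3.5 SD above the mean of all wells on their plate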;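 also: 0% = DMSO-treated cells in low-serum medium and 100% = 10% serum control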
MIN6 prolif-2 – MIN6 beta-cell replication induction, confirmed | shares compounds with MIN6 prolif-1 | MIN6 beta-cell proliferation, ATPlite luminescence, 48 h; cells kept in 0.2% serum; scaled between 0.2% and 10% serum | proliferation increase, % at 50 µM | 920 tested, under 10 active;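 active = proliferation increase above 40% at any of the four tested concentrations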
Starred values were filed as active, the others as inactive; i = inactive; ? = inconclusive; . = not tested or not shown.

SMILES	SENP1 FRET inh	DAGLB inh	NRP1-CendR mod	Myeloid diff MLP	MT1-MMP act inh	MIN6 prolif-1	MIN6 prolif-2
Cc1ccc(OCCNC(=O)CNC(=O)c2ccc3c(c2)OCO3)cc1	2	0	-8	i	0	11*	-4
CCOC(=O)C1=C(C)NC(=O)NC1c1ccc(OC(=O)c2ccco2)c(OC)c1 (stereo unspecified)	0	-3	-4	i	-1	4.7*	-4
O=C(NC(=S)NCc1cccnc1)c1cccc2ccccc12	2	-3	6	i	-5	2	.
CCC(=O)Nc1ccc(NC(=S)NC(=O)c2cc3ccccc3o2)cc1	-1	1	-1	i	5	0.0*	-1
CCOc1ncccc1C(=O)Nc1cccc(S(=O)(=O)NC2=NCCC2)c1	1	3	13	i	3	12*	0
C=CCOn1c(=O)c(-c2ccc(F)cc2)[n+]([O-])c2ccccc21	-2	0	7	i	1	11*	3
CCOC(=O)C1CCN(c2cc3c(cc2NC(=O)c2ccccc2Cl)n(C)c(=O)n3C)CC1	-1	3	10	i	-1	15*	-6
COc1ccc(Cl)cc1S(=O)(=O)N1CCN(Cc2ccc3c(c2)OCO3)CC1	1	-3	-1	i	-4	-3	.
CCOc1ccc(NC(=O)CN(C)C(=O)c2cc(S(=O)(=O)N3CCCCC3)ccc2C)cc1OCC	-1	-3	2	i	4	12*	5
O=C(O)c1c[nH]c2ccc(F)cc2c1=O	0	-2	4	i	10	6.8*	2
O=C(CN(C(=O)c1csnn1)c1cccc2c1CCCC2)NC1CCCC1	1	-3	4	i	-1	3	.
O=C(CCC(=O)N1CCN(S(=O)(=O)c2ccc([N+](=O)[O-])cc2)CC1)N1CCOCC1	1	-2	-6	i	1	-3	.
COc1nc(N)nc2nc[nH]c12	-1	2	11	i	8	-5	.
COc1ccc(OC(=O)COc2cc(C)ccc2C)cc1	2	-6	12	i	0	6.1*	-1
COC(=O)CSc1nnc(-c2ccco2)n1-c1ccc(C)cc1	0	-1	-18	i	2	7.4*	2
COc1ccc(CCNC(=O)CCCCCN2C(=O)[C@@H]3Cc4ccccc4CN3C2=O)cc1OC	1	2	-6	i	0	2	.
COc1ccc(OC)c(N2C(N)=NC(N)=NC23CCCC3)c1	3	-3	11	i	1	5.7*	0
CNC(=O)c1ccccc1NC(=O)c1cccc(S(=O)(=O)N2CCCCC2)c1	2	-1	17	i	-1	7.6*	-4
COc1ccc(N2C(=NC(=O)C3CC3)SC3CS(=O)(=O)CC32)cc1Cl (stereo unspecified)	1	0	19	i	-2	11*	0
Cc1ccc(NC(=S)NC(=O)Cc2ccccc2)c(O)c1	2	0	-3	i	0	-3	.
Cc1cc(NC(=O)CCC(=O)N(c2ccccc2)C(C(=O)NC2CCCC2)c2ccccc2)no1 (stereo unspecified)	1	4	-7	i	6	-3	.
CCOc1ccccc1NC(=O)Cn1c(=O)c(OCC)nc2cnccc21	-12	-4	-2	i	2	12*	1
N=c1c2c(n(Cc3ccc(Cl)cc3)c3c1CCC3)CCC2	1	1	8	i	-19	-6	.
C1CCC(n2nnnc2CN2CCCC2)CC1	-5	-3	-14	i	2	1	.
COCCn1c(SCCCc2ccccc2)nc2c1c(=O)[nH]c(=O)n2C	0	2	13	i	5	5.5*	-5
SMILES	SENP1 FRET inh	DAGLB inh	NRP1-CendR mod	Myeloid diff MLP	MT1-MMP act inh	MIN6 prolif-1	MIN6 prolif-2
Cc1cc(=O)n(Cc2ccccc2)c2ccccc12	3	-1	4	i	2	9.2*	3
CCN(CCNC(=O)c1cccc(N2CCCC2=O)c1)c1ccccc1	1	1	-4	i	0	-2	.
O=C(CNS(=O)(=O)c1cccs1)NCc1ccccc1	1	3	8	i	2	3	.
O=S(=O)(/N=C(\c1ccccc1)N1CCOCC1)c1cccs1	2	-4	27*	i	-2	0	.
O=C(NC1CCCCCC1)C1CCN(S(=O)(=O)c2ccc(F)cc2)CC1	1	2	4	i	-3	6.5*	1
CNc1nc(SC)n(C)c(=O)c1N=O	.	.	.	.	.	-3	.
COC(=O)c1ccc(S(=O)(=O)NCc2cccc(OC)c2)n1C	2	1	-12	i	-1	5.5*	0
CC(=O)Nc1nc(C)c(-c2nc3ccc([N+](=O)[O-])cc3[nH]2)s1	-2	6	2	i	7	-2	.
O=C(C[C@H]1C/C=C\C[C@H](Cc2ccc(F)cc2)C(=O)O[C@@H](c2ccccc2)CNC1=O)NCCO	-1	0	22*	i	-1	0	.
O=C(/C=C\c1ccc2c(c1)OCO2)Nc1nnc(SCC(=O)OCc2ccccc2)s1	.	.	.	.	.	-1	.
CCCOc1ccc(-c2nc(-c3ccc([N+](=O)[O-])cc3)cs2)cc1	4	0	12	i	0	2	.
S=C(NCCN1CCOCC1)N/N=C/c1cccs1	-1	-1	5	i	0	10*	-6
O=C(COC(=O)c1ccc(F)c(S(=O)(=O)N2CCOCC2)c1)NC1CCCCC1	0	-3	-4	i	-2	4	.
COC(=O)c1c(C)nc2ccccc2c1-c1ccccc1	0	-6	-13	i	6	0	.
O=C(CN(Cc1ccccc1)C(=O)c1ccco1)NCc1ccc(F)cc1	4	1	-1	?	1	-1	.
O=C(c1ccc(Cl)cc1)C1C2C(=O)N(c3ccccc3)C(=O)C2C2CCCN21 (stereo unspecified)	-19	0	-12	i	-2	.	.
CCCCn1c(SCC(=O)Nc2sc3c(c2C(N)=O)CCC3)nnc1-c1ccccc1	-12	6	-9	i	1	8.3*	-6
Cc1ccc(NC(=O)NNC(=O)C2CC(c3cccs3)=NO2)cc1 (stereo unspecified)	0	-1	2	i	0	-1	.
COCCNC(=S)NN(c1ccccc1)c1ccccc1	-1	1	10	i	0	9.0*	-4
